Laboratory results published in ChEMBL document CHEMBL4257543, “Structural optimization and antibacterial evaluation of rhodomyrtosone B analogues against MRSA strains” (Medchemcomm, 2018).
Values after ≈ are worked out from the molar mass of the structure shown. Active and inactive are the calls of the source.

How the values were obtained:
Paenibacillus polymyxa = test: Antibacterial activity against Bacillus polymyxa ATCC 842 by micro dilution susceptibility test; type: functional
Summary of the method: (§1)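 Microbroth dilution MIC in Mueller–Hinton broth following CLSI guidelines, with vancomycin as positive control; assays run at least in triplicate.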

Staphylococcus aureus [1] = test: Antibacterial activity against methicillin-resistant Staphylococcus aureus N315 by micro dilution susceptibility test; type: functional
Summary of the method: (§2)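 Microbroth dilution MIC in Mueller–Hinton broth following CLSI guidelines, vancomycin as positive control; resazurin added as visible growth indicator. Assays run at least in triplicate.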

Staphylococcus aureus [2] = test: Antibacterial activity against methicillin-resistant Staphylococcus aureus JCSC 2172 by micro dilution susceptibility test; type: functional; summary of the method: as §2
Staphylococcus aureus [3] = test: Antibacterial activity against methicillin-resistant Staphylococcus aureus JCSC 4788 at sub-MIC re-passaged at 24 hrs intervals for 20 times by micro dilution susceptibility test; type: functional, organism-based
Summary of the method: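 Exponential-phase MRSA JCSC 4788 at 37 °C passaged into fresh MHB containing compound at a sub-inhibitory concentration and re-passaged at 24 h intervals up to at least 20 passages; MIC then redetermined by CLSI microbroth dilution in MHB. Resistance defined as a more than 4-fold increase over the initial MIC.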

Staphylococcus aureus [4] = test: Antibacterial activity against methicillin-resistant Staphylococcus aureus JCSC 4788 by micro dilution susceptibility test; type: functional; summary of the method: as §2
Staphylococcus aureus [5] = test: Antibacterial activity against methicillin-resistant Staphylococcus aureus 85/2082 by micro dilution susceptibility test; type: functional; summary of the method: as §2
Staphylococcus aureus [6] = test: Antibacterial activity against methicillin-resistant Staphylococcus aureus JCSC 4744 by micro dilution susceptibility test; type: functional; summary of the method: as §2
Bacillus cereus = test: Antibacterial activity against Bacillus cereus ATCC 10876 by micro dilution susceptibility test; type: functional; summary of the method: as §1
[7] = Selectivity ratio of IC50 for human MCF7 cells to MIC for methicillin-resistant Staphylococcus aureus JCSC 4788; type: toxicity
Summary of the method: (§3)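 Ratio of 24 h MTT cytotoxicity IC50 (compound 1.5625–100 μg mL−1, 0.5% DMSO control) to MIC against MRSA JCSC 4788 from CLSI microbroth dilution in MHB; IC50 values expressed as mean ± SD.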

Staphylococcus aureus [8] = test: Selectivity ratio of MIC for methicillin-resistant Staphylococcus aureus JCSC 4744 to MIC for methicillin-resistant Staphylococcus aureus JCSC 4788; type: functional
[9] = system: Staphylococcus epidermidis; test: Antibacterial activity against Staphylococcus epidermidis ATCC 12228 by micro dilution susceptibility test; type: functional; summary of the method: as §1
Staphylococcus aureus [10] = test: Selectivity ratio of MIC for methicillin-resistant Staphylococcus aureus JCSC 4469 to MIC for methicillin-resistant Staphylococcus aureus JCSC 4788; type: functional
Staphylococcus aureus [11] = test: Induction of cytoplasmic membrane hyperpolarization in methicillin-resistant Staphylococcus aureus JCSC 4788 at 4 to 8 times MIC measured up to 9 mins by Disc3(5) staining based fluorescence spectrophotometric method; type: functional, organism-based
Summary of the method: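 Exponential-phase MRSA JCSC 4788 washed and set to OD620 0.1 in 5 mM HEPES pH 7. Cells loaded with 0.4 μM DiSC3(5) plus 100 mM KCl for 20 min at 37 °C with agitation. Compound added at 0.5–8× MIC and fluorescence followed at ex 660/em 670 nm; mean ± SD.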

Staphylococcus aureus [12] = test: Antibacterial activity against Staphylococcus aureus ATCC 29213 by micro dilution susceptibility test; type: functional; summary of the method: as §2
Staphylococcus aureus [13] = test: Induction of morphological changes in methicillin-resistant Staphylococcus aureus JCSC 4788 assessed as cytoplasmic membrane disruption at 4 times MIC measured after 3 hrs scanning electron microscopic analysis; type: functional, organism-based
Summary of the method: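 Exponential-phase MRSA JCSC 4788 treated at 37 °C and washed. Cells prefixed overnight in 0.1 M phosphate pH 7.2 with 2% glutaraldehyde and 2.5% paraformaldehyde, then post-fixed in 1% OsO4 for 2 h. Samples ethanol-dehydrated, freeze-dried, gold-coated and imaged by SEM.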

SF-268 = test: Cytotoxicity against human SF268 cells by MTT assay; type: cell-based
Summary of the method: (§4)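 MTT viability assay after 24 h exposure to compound at 1.5625–100 µg mL⁻¹; control cells received DMSO at 0.5% (highest test-well level); IC50 given as mean ± SD of at least triplicate runs.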

Staphylococcus aureus [14] = test: Selectivity ratio of MIC for methicillin-resistant Staphylococcus aureus 85/2082 to MIC for methicillin-resistant Staphylococcus aureus JCSC 4788; type: functional
[15] = Selectivity ratio of MIC for vancomycin-resistant Enterococcus faecium to MIC for methicillin-resistant Staphylococcus aureus JCSC 4788; type: functional
[16] = Selectivity ratio of IC50 for human SF268 cells to MIC for methicillin-resistant Staphylococcus aureus JCSC 4788; type: toxicity; summary of the method: as §3
Staphylococcus aureus [17] = test: Antibacterial activity against methicillin-resistant Staphylococcus aureus JCSC 4788 in Balb/c mouse skin infection model assessed as reduction in skin ulcer formation at 40 ug administered as single dose via intradermal route measured 3 to 8 days post-infection; type: functional, organism-based
Summary of the method: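 Female BALB/c mice (18–20 g) injected intradermally in abdominal skin with 0.1 mL of MRSA JCSC 4788 (1×10^8 CFU) mixed with a single 40 μg dose in DMSO; DMSO-vehicle controls. Body weight and lesion size recorded daily for 11 days, ulcers imaged at 3 and 8 days; n = 6, mean ± SD.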

Enterococcus faecalis = test: Antibacterial activity against Enterococcus faecalis ATCC 29212 by micro dilution susceptibility test; type: functional; summary of the method: as §1
RAW264.7 = test: Cytotoxicity against mouse RAW264.7 cells by MTT assay; type: cell-based; summary of the method: as §4

For `CCCCCCCC(=O)c1c(O)cc(O)c2c1OC1=C(C(=O)C(C)(C)C(=O)C1(C)C)C2CC(C)C` (configuration not stated), which MIC (Paenibacillus polymyxa) is on record?
Its MIC is over 32 µg/mL.

What about the MIC (Staphylococcus aureus [1]) of the same compound?
Its MIC is 0.25 µg/mL (≈ 0.516 µM).

And the MIC (Staphylococcus aureus [2])?
Its MIC is 0.25 µg/mL (≈ 0.516 µM).

What about the Activity (Staphylococcus aureus [3]) of the same compound?
Its Activity is “Active”.

What about the MIC (Staphylococcus aureus [4]) of the same compound?
Its MIC is 0.25 to 0.5 µg/mL (≈ 0.516 to 1.03 µM).

What about the MIC (Staphylococcus aureus [5]) of the same compound?
The MIC was 0.25 µg/mL (≈ 0.516 µM).

And the MIC (Staphylococcus aureus [6])?
Its MIC is 0.125 µg/mL (≈ 0.258 µM).

What about the MIC (Bacillus cereus) of the same compound?
Its MIC is 0.5 µg/mL (≈ 1.03 µM).

And the Selectivity ratio [7]?
The Selectivity ratio was 39.9.

And the Selectivity ratio (Staphylococcus aureus [8])?
Its Selectivity ratio is 0.5 - 2.

And the MIC [9]?
Its MIC is 0.25 µg/mL (≈ 0.516 µM).

And the Selectivity ratio (Staphylococcus aureus [10])?
The Selectivity ratio was 0.5 - 2.

What about the Activity (Staphylococcus aureus [11]) of the same compound?
The Activity was “Active”.

And the MIC (Staphylococcus aureus [12])?
The MIC was 0.5 µg/mL (≈ 1.03 µM).

What about the Activity (Staphylococcus aureus [13]) of the same compound?
Its Activity is “Active”.

And the IC50 (SF-268)?
The IC50 was 10.2 µg/mL (≈ 20.9 µM).

What about the Selectivity ratio (Staphylococcus aureus [14]) of the same compound?
The Selectivity ratio was 0.5 - 2.

And the Selectivity ratio [15]?
The Selectivity ratio was 0.5 to 2.

And the Selectivity ratio [16]?
Its Selectivity ratio is 40.6.

What about the Activity (Staphylococcus aureus [17]) of the same compound?
The Activity was “Active”.

What about the MIC (Enterococcus faecalis) of the same compound?
Its MIC is 0.25 µg/mL (≈ 0.516 µM).

What about the IC50 (RAW264.7) of the same compound?
The IC50 was 5.6 µg/mL (≈ 11.6 µM).
